In ChEMBL document CHEMBL1153263, “3-Acrylamide-4-aryloxyindoles: synthesis, biological evaluation and metabolic stability of potent and selective EP3 receptor antagonists” (Bioorg Med Chem Lett, 2009):

How the values were obtained:
[1] = target: T1, Prostaglandin E2 receptor EP3 subtype (Homo sapiens, UniProt P43115); test: Displacement of [3H]PGE2 from human EP3 receptor at 20 uM in presence of normal buffer
T1 sequence (P43115 whole entry): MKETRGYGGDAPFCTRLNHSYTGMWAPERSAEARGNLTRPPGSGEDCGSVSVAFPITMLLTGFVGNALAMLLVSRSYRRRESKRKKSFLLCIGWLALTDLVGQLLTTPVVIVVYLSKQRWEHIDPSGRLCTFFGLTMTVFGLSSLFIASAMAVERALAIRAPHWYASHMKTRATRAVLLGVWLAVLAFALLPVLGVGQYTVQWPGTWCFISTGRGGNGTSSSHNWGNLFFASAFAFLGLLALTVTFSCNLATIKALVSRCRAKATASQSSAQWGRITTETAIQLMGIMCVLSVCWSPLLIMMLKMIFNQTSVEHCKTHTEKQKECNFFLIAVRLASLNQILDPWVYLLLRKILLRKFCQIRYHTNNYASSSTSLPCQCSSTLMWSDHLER

[2] = target: T1, Prostaglandin E2 receptor EP3 subtype; test: Displacement of [3H]PGE2 from human EP3 receptor at 20 uM in presence of 10% human serum
[3] = target: T2, Prostaglandin E2 receptor EP3 subtype (Homo sapiens) (UniProt P43115); test: Ratio IC50 for human EP3 receptor in presence of human serum to IC50 for human EP3 in absence of human serum
T2 sequence (whole entry): T1 sequence (P43115 whole entry)

[4] = target: Prostaglandin E2 receptor EP2 subtype (Homo sapiens, UniProt P43116); test: Displacement of radioligand from EP2 receptor
Sequence of Prostaglandin E2 receptor EP2 subtype (P43116 whole entry): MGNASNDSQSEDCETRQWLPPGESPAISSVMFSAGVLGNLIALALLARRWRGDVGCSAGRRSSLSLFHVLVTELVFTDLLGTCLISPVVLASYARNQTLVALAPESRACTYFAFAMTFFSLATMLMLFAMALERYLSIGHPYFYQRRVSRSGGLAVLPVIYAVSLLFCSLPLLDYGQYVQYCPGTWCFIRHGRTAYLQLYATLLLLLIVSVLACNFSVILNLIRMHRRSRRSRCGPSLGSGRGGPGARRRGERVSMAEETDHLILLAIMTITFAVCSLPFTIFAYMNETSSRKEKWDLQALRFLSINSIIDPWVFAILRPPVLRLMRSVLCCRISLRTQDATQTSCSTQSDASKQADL

[5] = target: Prostaglandin E2 receptor EP4 subtype (Homo sapiens, UniProt P35408); test: Displacement of radioligand from EP4 receptor
Sequence of Prostaglandin E2 receptor EP4 subtype (P35408 whole entry): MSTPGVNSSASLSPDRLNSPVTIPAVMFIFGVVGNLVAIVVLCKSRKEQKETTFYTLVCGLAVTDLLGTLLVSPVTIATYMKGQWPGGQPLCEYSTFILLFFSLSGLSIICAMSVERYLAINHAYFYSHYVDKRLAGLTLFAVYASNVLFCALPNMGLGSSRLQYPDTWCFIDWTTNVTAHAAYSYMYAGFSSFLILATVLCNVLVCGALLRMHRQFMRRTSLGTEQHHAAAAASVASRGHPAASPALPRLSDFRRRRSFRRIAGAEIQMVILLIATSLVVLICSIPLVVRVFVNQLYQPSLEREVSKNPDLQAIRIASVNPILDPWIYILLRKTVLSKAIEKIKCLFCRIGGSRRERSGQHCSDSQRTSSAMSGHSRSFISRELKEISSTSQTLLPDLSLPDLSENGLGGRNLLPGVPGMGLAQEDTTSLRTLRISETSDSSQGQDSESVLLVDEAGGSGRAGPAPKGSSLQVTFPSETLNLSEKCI

[6] = target: Prostaglandin F2-alpha receptor (Homo sapiens, UniProt P43088); test: Displacement of radioligand from FP receptor
Sequence of Prostaglandin F2-alpha receptor (P43088 whole entry): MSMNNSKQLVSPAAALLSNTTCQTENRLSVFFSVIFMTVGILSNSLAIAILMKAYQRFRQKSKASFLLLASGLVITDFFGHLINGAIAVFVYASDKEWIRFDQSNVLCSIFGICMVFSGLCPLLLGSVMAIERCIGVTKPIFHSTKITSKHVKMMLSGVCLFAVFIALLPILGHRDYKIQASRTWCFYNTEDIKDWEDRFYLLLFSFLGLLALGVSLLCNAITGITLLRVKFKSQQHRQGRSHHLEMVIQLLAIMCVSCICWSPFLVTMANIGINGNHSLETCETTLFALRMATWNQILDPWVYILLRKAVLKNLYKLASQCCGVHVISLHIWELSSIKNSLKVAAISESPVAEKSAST

[7] = Metabolic stability in human liver microsome assessed as compound remaining at 5 uM after 30 mins; assay type: ADME; conditions: liver microsomes, read-out: Stability
In short: (§1)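 Liver microsomes at 0.8 mg/mL protein incubated with compound at 5 µM. Percent parent remaining after 30 min measured by LC–MS/MS.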

[8] = Metabolic stability in rat liver microsome assessed as compound remaining at 5 uM after 30 mins; assay type: ADME; conditions: liver microsomes, read-out: Stability; in short: as §1
[9] = target: T3, Prostaglandin E2 receptor EP1 subtype (Homo sapiens, UniProt P34995); test: Displacement of radioligand from EP1 receptor
T3 sequence (P34995 whole entry): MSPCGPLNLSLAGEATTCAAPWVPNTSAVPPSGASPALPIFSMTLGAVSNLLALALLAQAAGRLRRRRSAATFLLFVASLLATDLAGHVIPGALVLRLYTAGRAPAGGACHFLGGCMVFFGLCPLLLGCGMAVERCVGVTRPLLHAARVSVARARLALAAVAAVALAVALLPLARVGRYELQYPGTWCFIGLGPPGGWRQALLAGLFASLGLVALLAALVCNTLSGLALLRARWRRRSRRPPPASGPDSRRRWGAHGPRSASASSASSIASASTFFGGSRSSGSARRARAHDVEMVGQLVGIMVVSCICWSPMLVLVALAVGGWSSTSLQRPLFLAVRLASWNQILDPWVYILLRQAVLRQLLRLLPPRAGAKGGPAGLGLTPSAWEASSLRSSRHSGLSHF

[10] = Metabolic stability in dog liver microsome assessed as compound remaining at 5 uM after 30 mins; assay type: ADME, Canis lupus familiaris; conditions: liver microsomes, read-out: Stability; in short: as §1
[11] = target: Prostacyclin receptor (Homo sapiens, UniProt P43119); test: Displacement of radioligand from IP receptor
Sequence of Prostacyclin receptor (P43119 whole entry): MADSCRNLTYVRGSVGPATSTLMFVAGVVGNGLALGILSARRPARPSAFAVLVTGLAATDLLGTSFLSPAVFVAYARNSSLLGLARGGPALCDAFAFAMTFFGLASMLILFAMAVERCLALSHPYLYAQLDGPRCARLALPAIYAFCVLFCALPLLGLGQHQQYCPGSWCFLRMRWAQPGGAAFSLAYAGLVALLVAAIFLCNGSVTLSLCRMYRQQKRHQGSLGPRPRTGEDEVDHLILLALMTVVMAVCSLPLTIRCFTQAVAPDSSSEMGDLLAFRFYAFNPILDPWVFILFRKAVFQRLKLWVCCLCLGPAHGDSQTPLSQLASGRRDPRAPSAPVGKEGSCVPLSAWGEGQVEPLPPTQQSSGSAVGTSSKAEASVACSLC

| IC50 [1] [nM] | IC50 [2] [nM] | Ratio IC50 [3] | SMILES | further results |
| --- | --- | --- | --- | --- |
| 6.5 | 157 | 24.3 | Cn1cc(/C=C/C(=O)NS(=O)(=O)c2cc(F)ccc2F)c2c(Oc3ccc4ccccc4c3)cccc21 |  |
| 21.9 | 1100 | 50.2 | Cn1cc(/C=C/C(=O)NS(=O)(=O)c2ccc(Cl)cc2)c2c(Oc3ccc4ccccc4c3)cccc21 |  |
| 27.3 | 776 | 28.4 | Cn1cc(/C=C/C(=O)NS(=O)(=O)c2ccc(F)c(F)c2)c2c(Oc3ccc(Cl)cc3)cccc21 |  |
| 12.4 | 50.8 | 4.1 | Cn1cc(/C=C/C(=O)NS(=O)(=O)c2ccc(F)c(F)c2)c2c(Oc3ccc(Cl)c(Cl)c3)cccc21 | IC50 [4]: 4200 nM; IC50 [5]: 20400 nM; IC50 [6]: 2400 nM; remaining at 0.5 h, 5 µM [7]: 58.8%; remaining at 0.5 h, 5 µM [8]: 14.9%; IC50 [9]: > 10000 nM |
| 8.7 | 321 | 37 | Cn1cc(/C=C/C(=O)NS(=O)(=O)c2cc(Cl)cc(Cl)c2)c2c(Oc3ccc4ccccc4c3)cccc21 |  |
| 9.7 | 61.1 | 6.3 | Cn1cc(/C=C/C(=O)NS(=O)(=O)c2cc(F)c(F)cc2F)c2c(Oc3ccc(F)c(Cl)c3)cccc21 | IC50 [4]: > 10000 nM; IC50 [5]: > 10000 nM; IC50 [6]: 3160 nM; IC50 [9]: > 10000 nM |
| 18.1 | 316 | 17.5 | Cn1cc(/C=C/C(=O)NS(=O)(=O)c2cc(F)c(F)cc2F)c2c(Oc3ccc(F)cc3Cl)cccc21 |  |
| 1.9 | 130 | 68.7 | Cn1cc(/C=C/C(=O)NS(=O)(=O)c2ccc(F)c(F)c2)c2c(Oc3ccc4ncccc4c3)cccc21 |  |
| 6.7 | 53.9 | 8 | Cn1cc(/C=C/C(=O)NS(=O)(=O)c2cc(F)c(F)cc2F)c2c(Oc3ccc(Cl)c(F)c3)cccc21 | IC50 [4]: 10000 nM; IC50 [5]: 10000 nM; IC50 [6]: 2230 nM; IC50 [9]: 1370 nM |
| 23.4 | 612 | 26.3 | Cn1cc(/C=C/C(=O)NS(=O)(=O)c2ccc(F)c(F)c2)c2c(Oc3ccc(Cl)c(F)c3)cccc21 |  |
| 9.4 | 182 | 19.4 | Cn1cc(/C=C/C(=O)NS(=O)(=O)c2ccc(F)cc2)c2c(Oc3ccc4ccccc4c3)cccc21 |  |
| 15.7 | 35 | 2.2 | Cn1cc(/C=C/C(=O)NS(=O)(=O)c2cccc(Cl)c2)c2c(Oc3ccc4ccccc4c3)cccc21 | remaining at 0.5 h, 5 µM [7]: 79%; remaining at 0.5 h, 5 µM [8]: 33.3%; remaining at 0.5 h, 5 µM [10]: 80.6% |
| 8.5 | 168 | 19.8 | Cn1cc(/C=C/C(=O)NS(=O)(=O)c2cc(F)c(F)cc2F)c2c(Oc3ccc4ncccc4c3)cccc21 |  |
| 18.4 | 1680 | 91.3 | Cn1cc(/C=C/C(=O)NS(=O)(=O)c2ccccc2Cl)c2c(Oc3ccc4ccccc4c3)cccc21 |  |
| 101 |  |  | COc1ccc(S(=O)(=O)NC(=O)/C=C/c2cn(C)c3cccc(Oc4ccc5ccccc5c4)c23)cc1 |  |
| 17.5 | 116 | 6.6 | Cn1cc(/C=C/C(=O)NS(=O)(=O)c2cccc(F)c2)c2c(Oc3ccc4ccccc4c3)cccc21 |  |
| 4.6 | 89.6 | 19.4 | Cn1cc(/C=C/C(=O)NS(=O)(=O)c2cc(Cl)c(Cl)s2)c2c(Oc3ccc4ccccc4c3)cccc21 |  |
| 5.9 | 710 | 121 | Cn1cc(/C=C/C(=O)NS(=O)(=O)c2c(F)cccc2F)c2c(Oc3ccc4ccccc4c3)cccc21 |  |
| 18.5 |  |  | Cn1cc(/C=C/C(=O)NS(=O)(=O)c2ccc(F)c(F)c2)c2c(Oc3ccc(F)cc3F)cccc21 |  |

| IC50 [1] [nM] | IC50 [2] [nM] | Ratio IC50 [3] | SMILES | further results |
| --- | --- | --- | --- | --- |
| 5.1 |  |  | Cn1cc(/C=C/C(=O)NS(=O)(=O)c2c(F)c(F)c(F)c(F)c2F)c2c(Oc3ccc4ccccc4c3)cccc21 |  |
| 3.2 | 16.7 | 5.2 | Cn1cc(/C=C/C(=O)NS(=O)(=O)c2cc(F)c(F)cc2F)c2c(Oc3ccc(Cl)cc3Cl)cccc21 | IC50 [4]: 9300 nM; IC50 [5]: > 10000 nM; IC50 [6]: 3570 nM; remaining at 0.5 h, 5 µM [7]: 74.7%; remaining at 0.5 h, 5 µM [8]: 39.1% |
| 5.1 |  |  | COc1cccc(Oc2cccc3c2c(/C=C/C(=O)NS(=O)(=O)c2cc(F)c(F)cc2F)cn3C)c1 |  |
| 2.6 | 45.2 | 17.1 | Cn1cc(/C=C/C(=O)NS(=O)(=O)c2cc(F)c(F)cc2F)c2c(Oc3ccc(Cl)c(Cl)c3)cccc21 | IC50 [4]: 7680 nM; IC50 [5]: 13000 nM; IC50 [6]: 4640 nM; IC50 [9]: 5320 nM |
| 3.5 | 115 | 32.7 | Cn1cc(/C=C/C(=O)NS(=O)(=O)c2ccc(F)cc2F)c2c(Oc3ccc4ccccc4c3)cccc21 |  |
| 11.8 | 92.9 | 7.8 | Cn1cc(/C=C/C(=O)NS(=O)(=O)c2ccc(Cl)c(Cl)c2)c2c(Oc3ccc4ccccc4c3)cccc21 |  |
| 11.9 | 646 | 54.3 | Cn1cc(/C=C/C(=O)NS(=O)(=O)c2ccccc2F)c2c(Oc3ccc4ccccc4c3)cccc21 |  |
| 6.1 | 217 | 35.3 | Cn1cc(/C=C/C(=O)NS(=O)(=O)c2ccc(F)c(F)c2)c2c(Oc3cnc4ccccc4n3)cccc21 |  |
| 7.2 | 128 | 17.7 | Cn1cc(/C=C/C(=O)NS(=O)(=O)c2cc(F)c(F)cc2F)c2c(Oc3cnc4ccccc4n3)cccc21 |  |
| 26.9 | 81.5 | 3 | Cn1cc(/C=C/C(=O)NS(=O)(=O)c2ccc(F)c(F)c2)c2c(Oc3ccc(F)c(Cl)c3)cccc21 | IC50 [4]: > 10000 nM; IC50 [5]: > 10000 nM; IC50 [11]: 4100 nM; IC50 [6]: 1820 nM; remaining at 0.5 h, 5 µM [7]: 91.5%; remaining at 0.5 h, 5 µM [8]: 32% |
| 3 | 393 | 132 | Cn1cc(/C=C/C(=O)NS(=O)(=O)c2cc(F)c(F)cc2F)c2c(Oc3ccc(Cl)cc3)cccc21 |  |
| 4.4 | 156 | 35.6 | Cn1cc(/C=C/C(=O)NS(=O)(=O)c2cc(F)c(F)cc2F)c2c(Oc3ccc(Cl)cc3F)cccc21 |  |
| 13.8 | 146 | 10.5 | Cn1cc(/C=C/C(=O)NS(=O)(=O)c2ccc(F)c(F)c2)c2c(Oc3ccc(F)cc3Cl)cccc21 |  |
| 44.9 | 157 | 3.5 | Cn1cc(/C=C/C(=O)NS(=O)(=O)c2cc(F)cc(F)c2)c2c(Oc3ccc4ccccc4c3)cccc21 |  |
| 3.8 | 209 | 55 | Cn1cc(/C=C/C(=O)NS(=O)(=O)c2cc(F)c(F)cc2F)c2c(Oc3ccc(F)c(F)c3)cccc21 |  |
| 4.4 |  |  | COc1cccc(Oc2cccc3c2c(/C=C/C(=O)NS(=O)(=O)c2ccc(F)c(F)c2)cn3C)c1 |  |
| 54.1 | 1540 | 28.5 | Cn1cc(/C=C/C(=O)NS(=O)(=O)c2ccc(Cl)cc2Cl)c2c(Oc3ccc4ccccc4c3)cccc21 |  |
| 84.8 |  |  | Cn1cc(/C=C/C(=O)NS(=O)(=O)c2cc(F)c(F)cc2F)c2c(Oc3ccc(F)cc3F)cccc21 |  |
| 4.7 | 196 | 41.9 | Cn1cc(/C=C/C(=O)NS(=O)(=O)c2ccc(F)c(F)c2)c2c(Oc3ccc(F)c(F)c3)cccc21 |  |
